Measurements from ChEMBL document CHEMBL2203053, “DNA binding acridine-thiazolidinone agents affecting intracellular glutathione” (Bioorg Med Chem, 2012).
The source made the active and inactive calls. The rule behind the calls is not given here.

Columns and labels:
[1] = test system: Nucleic Acid; assay: Binding affinity to calf thymus DNA assessed as binding constant by spectrofluorimetry based McGhee von Hippel method; type: nucleic-acid assay; settings: Bos taurus
Procedure, shortened: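 Fluorescence titration used compound at 26.7 µM in 0.01 M Tris buffer (pH 7.4, 24 °C). ctDNA was added stepwise from 0 to 32 µM bp at 2 µM intervals until spectra stopped changing. Excitation was 384 nm and emission was read at 410–470 nm. Binding constant K was derived by the McGhee–von Hippel method from Scatchard plot data.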

[2] = test system: A2780; assay: Cytotoxicity against human A2780 cells after 48 hrs by MTT assay; type: functional, cell-based; settings: A2780, 48 h
Procedure, shortened: (§1)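 HL-60, L1210 and A2780 cells were grown in RPMI 1640 with 10% FBS, penicillin and streptomycin at 37 °C, 5% CO₂; HL-60 and A2780 medium also had 2 mM glutamine. Cells were exposed to 0–30 µM for 48 or 72 h. Viability was read by MTT microculture tetrazolium assay and IC50 was determined.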

[3] = test system: HL-60; assay: Decrease in intracellular glutathione level in human HL60 cells at 2 uM after 24 hrs by spectrophotometric analysis; type: functional, cell-based
[4] = test system: HL-60; assay: Cytotoxicity against human HL60 cells after 72 hrs by MTT assay; type: functional, cell-based; settings: HL-60, 72 h; procedure, shortened: as §1
[5] = test system: Nucleic Acid; assay: Ratio of acridine orange K to compound K for calf thymus DNA by spectrofluorimetry based McGhee von Hippel method; type: nucleic-acid assay; settings: Bos taurus
[6] = test system: L1210; assay: Cytotoxicity against mouse L1210 cells after 48 hrs by MTT assay; type: functional, cell-based; settings: L1210, 48 h; procedure, shortened: as §1
[7] = test system: Nucleic Acid; assay: Binding affinity to calf thymus DNA assessed as hypochromicity at 25 uM by UV-visible spectrophotometry; type: nucleic-acid assay; settings: Bos taurus
Procedure, shortened: (§2)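 Absorption spectra were taken in 0.01 M Tris buffer, pH 7.4. Compounds were diluted from DMSO stock to a final 25 µM. Sonicated calf thymus DNA in TE buffer was added at 0–30 µM bp, with concentration set by A260. Shift of λmax (free vs bound) and % hypochromicity were recorded.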

[8] = test system: Nucleic Acid; assay: Ratio of proflavine K to compound K for calf thymus DNA by spectrofluorimetry based McGhee von Hippel method; type: nucleic-acid assay; settings: Bos taurus
[9] = test system: HL-60; assay: Cytotoxicity against human HL60 cells after 48 hrs using trypan blue exclusion staining by DCC method; type: functional, cell-based; settings: HL-60, 48 h
Procedure, shortened: (§3)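 For trypan blue dye-exclusion direct cell counting, HL-60 cells were seeded at 1 × 10⁵ cells/mL. Compound at 0–10 µM, or 1% DMSO control, was added after 24 h. Viable counts were taken after 24, 48 and 72 h. IC50 (50% inhibition of viability) came from growth curves, as mean ± S.D., n = 3.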

[10] = test system: HL-60; assay: Induction of necrosis in human HL60 cells assessed as cell shrinking at 5 uM after 24 hrs by propidium iodide staining based fluorescence microscopy; type: functional
[11] = test system: HL-60; assay: Drug uptake in human HL60 cells at 5 uM after 4 hrs by Hoechst staining based fluorescence microscopy; type: ADME, cell-based; settings: hl-60, 4 h
Procedure, shortened: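 HL-60 cells were exposed to 5 µM for 4 h at 37 °C, 5% CO₂, then washed in PBS. Intrinsic blue fluorescence was viewed by optical and fluorescence microscopy. Untreated control cells were stained with Hoechst 33342 (10 µM, 10 min).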

[12] = test system: HL-60; assay: Decrease in intracellular glutathione level in human HL60 cells at 2 uM after 2 hrs by spectrophotometric analysis; type: functional, cell-based
[13] = test system: L1210; assay: Cytotoxicity against mouse L1210 cells after 72 hrs by MTT assay; type: functional, cell-based; settings: L1210, 72 h; procedure, shortened: as §1
[14] = test system: Nucleic Acid; assay: Ratio of daunomycin K to compound K for calf thymus DNA by spectrofluorimetry based McGhee von Hippel method; type: nucleic-acid assay; settings: Bos taurus
[15] = test system: HL-60; assay: Cytotoxicity against BSO pretreated human HL60 cells assessed as cell viability at 3 uM treated 6 hrs after BSO addition measured after 48 hrs by trypan blue exclusion assay; type: functional, cell-based
Procedure, shortened: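 HL-60 cells were pretreated 6 h with L-buthionine-sulfoximine (10 µM), then exposed to 1.5, 3.0 or 1.0 µM compound for 48 h. Viable cells were counted by trypan blue staining and expressed as percentage of all cells.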

[16] = test system: Nucleic Acid; assay: Binding affinity to calf thymus DNA assessed as melting temperature at 5 uM at pH 7.1 by thermal denaturation assay; type: nucleic-acid assay; settings: Bos taurus
[17] = test system: A2780; assay: Drug uptake in human A2780 cells at 5 uM after 4 hrs by Hoechst staining based fluorescence microscopy; type: ADME, cell-based; settings: a2780, 4 h
[18] = test system: HL-60; assay: Cytotoxicity against human HL60 cells after 48 hrs by MTT assay; type: functional, cell-based; settings: HL-60, 48 h; procedure, shortened: as §1
[19] = test system: Nucleic Acid; assay: Binding affinity to calf thymus DNA assessed as bathochromic shift at 25 uM by UV-visible spectrophotometry; type: nucleic-acid assay; settings: Bos taurus; procedure, shortened: as §2
[20] = test system: HL-60; assay: Cytotoxicity against human HL60 cells after 72 hrs using trypan blue exclusion staining by DCC method; type: functional, cell-based; settings: HL-60, 72 h; procedure, shortened: as §3
[21] = test system: A2780; assay: Cytotoxicity against human A2780 cells after 72 hrs by MTT assay; type: functional, cell-based; settings: A2780, 72 h; procedure, shortened: as §1

## CN(C)c1ccc2cc3ccc(N(C)C)cc3nc2c1
[1]
  K: 3.19 ×10⁵ /M

## COC(=O)/C=C1\S/C(=N\c2c3ccccc3nc3ccccc23)N(C(C)(C)C)C1=O
[2]
  IC50: > 30 µM
[3]
  Activity: inactive
[4]
  IC50: 3.7 µM
[5]
  Ratio: 10
[6]
  IC50: 17.9 µM
[7]
  Activity: 31.2%
[8]
  Ratio: 10
[9]
  IC50: 3.5 µM
[10]
  Activity: Active
[11]
  Drug uptake: Active
[12]
  Activity: Active
[13]
  IC50: 20.9 µM
[14]
  Ratio: 10
[15]
  Activity: Active
[16]
  Tm: 74 °C
[17]
  Drug uptake: Active
[1]
  K: 1.37 ×10⁶ /M
[18]
  IC50: 5.4 µM
[19]
  Activity: Active
[20]
  IC50: 2.8 µM
[21]
  IC50: 23.7 µM

## COc1cccc2c1C(=O)c1c(O)c3c(c(O)c1C2=O)C[C@@](O)(C(C)=O)C[C@@H]3O[C@H]1C[C@H](N)[C@H](O)[C@H](C)O1
[1]
  K: 7.09 ×10⁵ /M
